# Test results published in ChEMBL document CHEMBL1134588, “[2',6'-Dimethyltyrosine]dynorphin A(1-11)-NH2 analogues lacking an N-terminal amino group: potent and selective kappa opioid antagonists” (J Med Chem, 2001).
# Tests used:
# [1] = molecular target: Kappa-type opioid receptor (Cavia porcellus) (UniProt P41144); experiment: Antagonist activity was evaluated in the guinea pig ileum assay against Dyn A(1-13)-selective agonist of opioid receptor kappa 1; assay type: functional, tissue-based
# [2] = molecular target: Kappa-type opioid receptor (Cavia porcellus) (UniProt P41144); experiment: Antagonist activity was evaluated in the guinea pig ileum assay against U50,488- selective agonist of opioid receptor kappa 1; assay type: functional, tissue-based
# Outline: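 Ke taken from agonist IC50 ratio in presence versus absence of antagonist; [Leu5]enkephalin dose-response on each ileum used to normalize IC50s. Three to six determinations, mean ± SEM.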
# [3] = molecular target: Delta-type opioid receptor (Mus musculus) (UniProt P32300); experiment: Antagonist activity was evaluated in the mouse vas deferens assay against DPDPE which is selective agonist of Delta receptor; assay type: functional, tissue-based
# Chain of Delta-type opioid receptor (Mus musculus) (P32300 whole entry): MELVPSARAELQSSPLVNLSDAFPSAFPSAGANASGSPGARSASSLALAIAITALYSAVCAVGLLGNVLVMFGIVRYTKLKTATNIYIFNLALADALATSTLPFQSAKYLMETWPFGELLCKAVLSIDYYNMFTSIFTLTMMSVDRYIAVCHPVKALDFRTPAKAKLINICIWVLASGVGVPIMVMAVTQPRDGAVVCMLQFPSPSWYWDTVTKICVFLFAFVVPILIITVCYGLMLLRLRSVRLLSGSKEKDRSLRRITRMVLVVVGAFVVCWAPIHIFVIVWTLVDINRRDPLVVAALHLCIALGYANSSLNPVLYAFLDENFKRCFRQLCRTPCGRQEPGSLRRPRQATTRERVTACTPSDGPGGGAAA
# Outline: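 Mouse vas deferens, electrically evoked contractions; delta antagonism against DPDPE at fixed antagonist 30 nM to 10 µM. Ke obtained from agonist IC50 ratio with versus without antagonist; each vas preparation standardized with [Leu5]enkephalin dose-response. Means of three to six determinations ± SEM.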
# [4] = molecular target: Mu-type opioid receptor (Cavia porcellus) (UniProt P97266); experiment: Antagonist activity was evaluated in the guinea pig ileum assay against TAPP-selective agonist of Mu receptor; assay type: functional, tissue-based
# Chain of Mu-type opioid receptor (Cavia porcellus) (P97266 whole entry): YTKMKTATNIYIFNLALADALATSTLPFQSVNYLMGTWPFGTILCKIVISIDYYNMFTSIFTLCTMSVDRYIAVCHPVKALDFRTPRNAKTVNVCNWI
# Outline: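 Mu antagonism in guinea pig ileum (electrically evoked contractions) versus agonist TAPP, fixed antagonist concentrations 100 nM to 5 µM. Ke computed from shift in agonist IC50 (with/without antagonist), IC50s normalized against per-tissue [Leu5]enkephalin standard. Mean of three to six runs ± SEM.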
# Mus musculus = species: Mus musculus; experiment: Inhibitory concentration of compound was measured in mouse vas deferens assay; assay type: functional
# Outline: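 Mouse vas deferens bioassay, measuring inhibition of electrically evoked contractions. A [Leu5]enkephalin standard dose-response curve was run on each vas preparation, and the IC50 values were normalized accordingly.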
# [5] = molecular target: Kappa-type opioid receptor (Cavia porcellus, UniProt P41144); experiment: Binding affinity was measured on opioid receptor kappa 1
# Chain of Kappa-type opioid receptor (P41144 whole entry): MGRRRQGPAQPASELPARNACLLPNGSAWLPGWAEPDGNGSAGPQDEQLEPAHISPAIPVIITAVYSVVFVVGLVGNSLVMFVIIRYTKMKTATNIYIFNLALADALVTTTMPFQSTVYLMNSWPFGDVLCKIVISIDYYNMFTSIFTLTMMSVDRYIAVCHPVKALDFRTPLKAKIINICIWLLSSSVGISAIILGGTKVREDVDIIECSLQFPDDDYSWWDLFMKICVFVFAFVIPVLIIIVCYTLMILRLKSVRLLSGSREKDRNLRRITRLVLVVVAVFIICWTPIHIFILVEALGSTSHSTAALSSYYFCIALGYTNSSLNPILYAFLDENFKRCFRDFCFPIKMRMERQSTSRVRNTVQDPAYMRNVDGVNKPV
# Cavia porcellus = species: Cavia porcellus; experiment: Inhibitory concentration of compound was measured in guinea pig ileum(GPI) assay; assay type: functional
# Outline: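 Isolated guinea pig ileum, measuring inhibition of electrically evoked contractions. Each preparation received a [Leu5]enkephalin dose-response curve as standard, and the IC50 values were normalized to it.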
# Chain of Kappa-type opioid receptor (Cavia porcellus) (P41144 whole entry): as above
SMILES,IC50 (Mus musculus) [nM],Ki [5] [nM],also measured
CC[C@H](C)[C@H](NC(=O)[C@H](CCCNC(=N)N)NC(=O)[C@H](CCCNC(=N)N)NC(=O)[C@H](CC(C)C)NC(=O)[C@H](Cc1ccccc1)NC(=O)CNC(=O)CNC(=O)[C@@H](C)Cc1c(C)cc(O)cc1C)C(=O)N[C@@H](CCCNC(=N)N)C(=O)N1CCC[C@H]1C(=O)N[C@@H](CCCCN)C(N)=O,,,Ke [1]: 0.632 nM; Ke [2]: 3.92 nM; Ke [3]: 3.22 µM; Ke [4]: 925 nM
CC[C@H](C)[C@H](NC(=O)[C@H](CCCNC(=N)N)NC(=O)[C@H](CCCNC(=N)N)NC(=O)[C@H](CC(C)C)NC(=O)[C@H](Cc1ccccc1)NC(=O)CNC(=O)CNC(=O)CCc1ccc(O)cc1)C(=O)N[C@@H](CCCNC(=N)N)C(=O)N1CCC[C@H]1C(=O)N[C@@H](CCCCN)C(N)=O,722,30.7,
CC[C@H](C)[C@H](NC(=O)[C@H](CCCN=C(N)N)NC(=O)[C@H](CCCN=C(N)N)NC(=O)[C@H](CC(C)C)NC(=O)[C@H](Cc1ccccc1)NC(=O)[C@@H](C)NC(=O)CNC(=O)[C@@H](C)Cc1c(C)cc(O)cc1C)C(=O)N[C@@H](CCCN=C(N)N)C(=O)N1CCC[C@H]1C(=O)N[C@@H](CCCCN)C(N)=O,,2.47,
CC[C@H](C)[C@H](NC(=O)[C@H](CCCN=C(N)N)NC(=O)[C@H](CCCN=C(N)N)NC(=O)[C@H](CC(C)C)NC(=O)[C@H](Cc1ccccc1)NC(=O)[C@@H](C)NC(=O)CNC(=O)CCc1c(C)cc(O)cc1C)C(=O)N[C@@H](CCCN=C(N)N)C(=O)N1CCC[C@H]1C(=O)N[C@@H](CCCCN)C(N)=O,,3.84,
CC[C@H](C)[C@H](NC(=O)[C@H](CCCN=C(N)N)NC(=O)[C@H](CCCN=C(N)N)NC(=O)[C@H](CC(C)C)NC(=O)[C@H](Cc1ccccc1)NC(=O)CNC(=O)CNC(=O)[C@@H](N)Cc1ccc(O)cc1)C(=O)N[C@@H](CCCN=C(N)N)C(=O)N1CCC[C@H]1C(=O)N[C@@H](CCCCN)C(N)=O,12.9,,IC50 (Cavia porcellus): 0.456 nM
CC[C@H](C)[C@H](NC(=O)[C@H](CCCN=C(N)N)NC(=O)[C@H](CCCN=C(N)N)NC(=O)[C@H](CC(C)C)NC(=O)[C@H](Cc1ccccc1)NC(=O)CNC(=O)CNC(=O)[C@@H](N)Cc1c(C)cc(O)cc1C)C(=O)N[C@@H](CCCN=C(N)N)C(=O)N1CCC[C@H]1C(=O)N[C@@H](CCCCN)C(N)=O,0.377,,IC50 (Cavia porcellus): 0.502 nM
CC[C@H](C)[C@H](NC(=O)[C@H](CCCNC(=N)N)NC(=O)[C@H](CCCNC(=N)N)NC(=O)[C@H](CC(C)C)NC(=O)[C@H](Cc1ccccc1)NC(=O)CNC(=O)CNC(=O)CCc1c(C)cc(O)cc1C)C(=O)N[C@@H](CCCNC(=N)N)C(=O)N1CCC[C@H]1C(=O)N[C@@H](CCCCN)C(N)=O,,3.49,
Oc1ccc2c3c1O[C@H]1c4[nH]c5c(c4C[C@@]4(O)[C@@H](C2)N(CC2CC2)CC[C@]314)C[C@@]1(O)[C@H]2Cc3ccc(O)c4c3[C@@]1(CCN2CC1CC1)[C@H]5O4 [NORBINALTORPHIMINE],,0.81,
